# Laboratory results published in publication PMC9214849 (Chemical Science, 2022).
# Key:
# [1] = test system: Candida albicans, Escherichia coli, Enterococcus faecalis, and Staphylococcus epidermidis; settings: ref 41,42 (Aβ); 43 (hIAPP); 44,45 (GNNQQNY); 46 (KLVFFGAIL); cited from earlier work
# [2] = target: T1, human calcitonin1-32 (hCT) (Homo sapiens, UniProt P01258); assay: AFM morphology of aggregates, hCT; type: biochemical; settings: pure hCT 20 μM, 24 h
# T1 sequence (P01258 85-116): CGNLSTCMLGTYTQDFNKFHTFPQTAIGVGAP
# In short: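 AFM imaging of samples taken at different time points of the ThT kinetics runs. hCT at 20 μM was incubated alone or with 5–20 μM test defensin at 37 °C. Fibril heights and lengths were measured from the images.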
# [3] = test system: SH-SY5Y cells; assay: MTT cell viability, SH-SY5Y; type: cell-based, human; settings: pure amyloid 20 μM, 24 h
# [4] = target: T1, human calcitonin1-32 (hCT); assay: CD secondary structure, hCT; type: biochemical; settings: pure 20 μM, 10 mM sodium phosphate pH 7.4, 37 °C, 24–72 h, BeStSel
# In short: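 Aβ, hIAPP or hCT at 20 μM, alone or co-incubated with test defensin at 37 °C. Circular dichroism spectra were deconvoluted with BestSel into secondary-structure fractions, including β-structure content.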
# [5] = test system: SH-SY5Y cells; assay: LDH cytotoxicity, SH-SY5Y; type: cell-based, human; settings: pure amyloid 20 μM, 24 h; % of positive control
# [6] = target: human islet amyloid polypeptide1-37 (hIAPP) (Homo sapiens, UniProt P10997); assay: CD secondary structure, hIAPP; type: biochemical; settings: pure 20 μM, 10 mM sodium phosphate pH 7.4, 37 °C, 24–72 h, BeStSel
# In short: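 Samples held 20 μM hIAPP with 0, 5 or 20 μM defensin. Circular dichroism spectra were recorded on the aggregates. Secondary-structure fractions, including β-structure content, were fitted from the spectra with BestSel.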
# [7] = test system: RIN-m5F cells; assay: MTT cell viability, RIN-m5F; type: cell-based, rat; settings: pure amyloid 20 μM, 24 h
# [8] = test system: Escherichia coli; settings: cited from earlier work
# [9] = test system: Staphylococcus aureus; settings: cited from earlier work
# [10] = test system: RIN-m5F cells; assay: LDH cytotoxicity, RIN-m5F; type: cell-based, rat; settings: pure amyloid 20 μM, 24 h; % of positive control
# Sequence of human islet amyloid polypeptide1-37 (hIAPP) (P10997 34-70): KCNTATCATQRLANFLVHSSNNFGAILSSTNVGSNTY
molecule,measurement,setting,value
KLVFFGAIL,antibacterial and antifungal activities,[1],antibacterial and antifungal activities
CC[C@H](C)[C@H](NC(=O)[C@H](C)NC(=O)[C@@H](NC(=O)[C@H](CCC(N)=O)NC(=O)[C@@H]1CCCN1C(=O)[C@H](Cc1ccccc1)NC(=O)[C@@H](NC(=O)[C@H](Cc1c[nH]cn1)NC(=O)[C@H](Cc1ccccc1)NC(=O)[C@H](CCCCN)NC(=O)[C@H](CC(N)=O)NC(=O)[C@H](Cc1ccccc1)NC(=O)[C@H](CC(=O)O)NC(=O)[C@H](CCC(N)=O)NC(=O)[C@@H](NC(=O)[C@H](Cc1ccc(O)cc1)NC(=O)[C@@H](NC(=O)CNC(=O)[C@H](CC(C)C)NC(=O)[C@H](CCSC)NC(=O)[C@@H]1CSSC[C@H](N)C(=O)NCC(=O)N[C@@H](CC(N)=O)C(=O)N[C@@H](CC(C)C)C(=O)N[C@@H](CO)C(=O)N[C@@H]([C@@H](C)O)C(=O)N1)[C@@H](C)O)[C@@H](C)O)[C@@H](C)O)[C@@H](C)O)C(=O)NCC(=O)N[C@H](C(=O)NCC(=O)N[C@@H](C)C(=O)N1CCC[C@H]1C(N)=O)C(C)C [hCT],average height of fibrils,[2],16 nm
same,average length of fibrils,[2]; N up to 40,477 nm
same,cell viability,[3],67%
same,β-structure content,[4],56.4%
same,cell toxicity,[5],35%
GNNQQNY,antibacterial and antifungal activities,[1],antibacterial and antifungal activities
CC[C@H](C)[C@H](NC(=O)[C@H](C)NC(=O)CNC(=O)[C@H](Cc1ccccc1)NC(=O)[C@H](CC(N)=O)NC(=O)[C@H](CC(N)=O)NC(=O)[C@H](CO)NC(=O)[C@H](CO)NC(=O)[C@H](Cc1c[nH]cn1)NC(=O)[C@@H](NC(=O)[C@H](CC(C)C)NC(=O)[C@H](Cc1ccccc1)NC(=O)[C@H](CC(N)=O)NC(=O)[C@H](C)NC(=O)[C@H](CC(C)C)NC(=O)[C@H](CCCNC(=N)N)NC(=O)[C@H](CCC(N)=O)NC(=O)[C@@H](NC(=O)[C@H](C)NC(=O)[C@@H]1CSSC[C@H](NC(=O)[C@@H](N)CCCCN)C(=O)N[C@@H](CC(N)=O)C(=O)N[C@@H]([C@@H](C)O)C(=O)N[C@@H](C)C(=O)N[C@@H]([C@@H](C)O)C(=O)N1)[C@@H](C)O)C(C)C)C(=O)N[C@@H](CC(C)C)C(=O)N[C@@H](CO)C(=O)N[C@@H](CO)C(=O)N[C@H](C(=O)N[C@@H](CC(N)=O)C(=O)N[C@H](C(=O)NCC(=O)N[C@@H](CO)C(=O)N[C@@H](CC(N)=O)C(=O)N[C@H](C(=O)N[C@@H](Cc1ccc(O)cc1)C(N)=O)[C@@H](C)O)C(C)C)[C@@H](C)O [hIAPP],β-structure content,[6],48.5%
same,cell viability,[7],55%
same,antibacterial and antifungal activities,[1],antibacterial and antifungal activities
same,bacteria growth,[8],hinder Staphylococcus aureus and Escherichia coli bacteria growth
same,bacteria growth,[9],hinder Staphylococcus aureus and Escherichia coli bacteria growth
same,cell toxicity,[10],25%
